In ChEMBL document CHEMBL2385070, “Selective inhibition of bacterial and human topoisomerases by N-arylacyl O-sulfonated aminoglycoside derivatives” (ACS Med Chem Lett, 2013):
Activity calls are given as the source filed them. No cut-off for these calls is given here.

What was measured:
[1] = target: T1, DNA topoisomerase 1 (Homo sapiens) (UniProt P11387); assay: Inhibition of human DNA topoisomerase 1 at 200 uM relative to control
T1 sequence (whole entry): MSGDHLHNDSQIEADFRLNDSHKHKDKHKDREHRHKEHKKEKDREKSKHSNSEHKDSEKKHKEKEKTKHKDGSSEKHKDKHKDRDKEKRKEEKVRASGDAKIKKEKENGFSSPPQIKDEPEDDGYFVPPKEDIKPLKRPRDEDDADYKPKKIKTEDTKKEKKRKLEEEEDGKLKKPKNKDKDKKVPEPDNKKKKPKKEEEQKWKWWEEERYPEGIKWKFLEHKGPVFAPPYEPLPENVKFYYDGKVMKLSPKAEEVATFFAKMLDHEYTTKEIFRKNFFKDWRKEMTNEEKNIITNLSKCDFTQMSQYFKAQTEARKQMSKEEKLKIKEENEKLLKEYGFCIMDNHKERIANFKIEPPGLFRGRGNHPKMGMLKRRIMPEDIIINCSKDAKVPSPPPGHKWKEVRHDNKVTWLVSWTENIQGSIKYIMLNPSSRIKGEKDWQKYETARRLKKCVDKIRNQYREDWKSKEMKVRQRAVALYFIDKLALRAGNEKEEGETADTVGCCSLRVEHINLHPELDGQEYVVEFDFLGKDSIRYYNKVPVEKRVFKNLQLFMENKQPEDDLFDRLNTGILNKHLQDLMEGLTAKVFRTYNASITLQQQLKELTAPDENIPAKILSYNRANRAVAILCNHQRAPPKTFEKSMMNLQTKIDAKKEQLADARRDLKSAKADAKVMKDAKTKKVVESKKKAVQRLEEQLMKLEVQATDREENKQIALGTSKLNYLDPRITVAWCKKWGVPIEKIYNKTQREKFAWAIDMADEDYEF

[2] = target: DNA topoisomerase 2-alpha (Homo sapiens) (UniProt P11388); assay: Inhibition of human DNA topoisomerase 2 at 200 uM relative to control
[3] = system: Escherichia coli; assay: Inhibition of Escherichia coli DNA topoisomerase 4 at 200 uM relative to control
[4] = system: Escherichia coli; assay: Inhibition of Escherichia coli DNA gyrase catalytic activity at 200 uM relative to control
Summary of the method: (§1)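 E. coli gyrase was incubated with relaxed DNA, either without compound or with compound at 200 μM; titrations also used 20, 50 and 100 μM. Gel lanes included a no-enzyme control and an enzyme-without-compound control, and supercoiling was scored from the lane pattern. In the summary table, + denotes greater than 95% inhibition.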

[5] = system: Escherichia coli; assay: Inhibition of Escherichia coli DNA topoisomerase 4 assessed as blockade of ciprofloxacin-induced pBR322 DNA cleavage at 200 uM after 10 mins by agarose gel electrophoresis
Summary of the method: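 E. coli Topo IV was incubated with plasmid DNA and ciprofloxacin with or without compound. Ciprofloxacin traps the enzyme–DNA ternary complex, and nicked and linear DNA products were scored on the gel against the supercoiled substrate.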

[6] = system: Escherichia coli; assay: Inhibition of Escherichia coli DNA topoisomerase 4-mediated decatenation of kinetoplast DNA at 200 uM after 15 mins by agarose gel electrophoresis
[7] = system: Escherichia coli; assay: Inhibition of Escherichia coli DNA topoisomerase 4-mediated relaxation of negatively supercoiled pBR322 DNA at 200 uM after 15 mins by agarose gel electrophoresis
[8] = system: Escherichia coli; assay: Inhibition of Escherichia coli DNA gyrase-mediated supercoiling of relaxed I-DNA after 15 mins by agarose gel electrophoresis; summary of the method: as §1

DNA topoisomerase 2-alpha (Homo sapiens), sequence (P11388 whole entry): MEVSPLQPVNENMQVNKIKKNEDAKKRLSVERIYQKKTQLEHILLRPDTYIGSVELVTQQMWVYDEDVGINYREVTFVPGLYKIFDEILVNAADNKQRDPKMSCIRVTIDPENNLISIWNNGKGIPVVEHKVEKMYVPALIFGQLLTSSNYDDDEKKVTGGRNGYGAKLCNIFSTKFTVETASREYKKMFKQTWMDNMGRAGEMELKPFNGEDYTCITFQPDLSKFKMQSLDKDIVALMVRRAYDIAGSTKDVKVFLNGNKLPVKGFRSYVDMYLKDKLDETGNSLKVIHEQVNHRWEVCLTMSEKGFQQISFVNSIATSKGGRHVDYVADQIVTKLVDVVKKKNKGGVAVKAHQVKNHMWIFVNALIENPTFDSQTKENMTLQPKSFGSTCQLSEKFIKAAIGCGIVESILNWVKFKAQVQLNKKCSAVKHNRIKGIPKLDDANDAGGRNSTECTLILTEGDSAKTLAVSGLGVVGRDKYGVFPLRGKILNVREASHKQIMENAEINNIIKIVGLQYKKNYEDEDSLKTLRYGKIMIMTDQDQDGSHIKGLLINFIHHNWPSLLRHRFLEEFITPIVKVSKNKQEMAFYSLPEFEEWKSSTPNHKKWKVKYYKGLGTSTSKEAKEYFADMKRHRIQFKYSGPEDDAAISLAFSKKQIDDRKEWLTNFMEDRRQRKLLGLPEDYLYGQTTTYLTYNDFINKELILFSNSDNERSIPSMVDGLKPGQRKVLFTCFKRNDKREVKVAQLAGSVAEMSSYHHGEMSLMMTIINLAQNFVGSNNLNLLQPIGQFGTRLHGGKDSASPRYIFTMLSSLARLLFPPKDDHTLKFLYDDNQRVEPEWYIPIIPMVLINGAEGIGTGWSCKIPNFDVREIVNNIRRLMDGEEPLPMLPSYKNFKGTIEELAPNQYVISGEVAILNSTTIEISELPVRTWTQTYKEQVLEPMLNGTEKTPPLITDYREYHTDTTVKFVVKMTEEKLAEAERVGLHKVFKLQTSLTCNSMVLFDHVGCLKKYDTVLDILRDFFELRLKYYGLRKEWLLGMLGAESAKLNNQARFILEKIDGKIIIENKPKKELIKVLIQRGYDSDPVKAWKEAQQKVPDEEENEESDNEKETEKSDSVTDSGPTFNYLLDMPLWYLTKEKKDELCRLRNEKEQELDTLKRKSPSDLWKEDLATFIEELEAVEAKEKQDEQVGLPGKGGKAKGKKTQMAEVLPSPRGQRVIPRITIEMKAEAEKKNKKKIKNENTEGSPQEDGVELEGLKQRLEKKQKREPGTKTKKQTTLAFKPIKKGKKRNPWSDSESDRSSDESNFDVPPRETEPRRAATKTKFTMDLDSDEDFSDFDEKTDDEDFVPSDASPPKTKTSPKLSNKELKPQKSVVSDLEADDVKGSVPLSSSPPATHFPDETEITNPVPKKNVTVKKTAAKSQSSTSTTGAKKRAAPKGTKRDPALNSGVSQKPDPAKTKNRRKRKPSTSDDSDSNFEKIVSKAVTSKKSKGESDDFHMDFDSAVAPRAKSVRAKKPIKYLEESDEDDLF

inhibition [1]	inhibition [2]	inhibition [3]	inhibition [4]	inhibition [5]	inhibition [6]	inhibition [7]	inhibition [8]	SMILES
inactive	inactive	inactive	inactive					O=C(NC[C@H]1O[C@H](O[C@H]2[C@H](O)[C@@H](O[C@H]3O[C@H](CO)[C@@H](O)[C@H](NC(=O)c4ccccc4)[C@H]3O)[C@H](NC(=O)c3ccccc3)C[C@@H]2NC(=O)c2ccccc2)[C@H](O)[C@@H](O)[C@@H]1O)c1ccccc1
inactive	inactive	inactive	inactive					O=C(Cc1ccccc1)NC[C@H]1O[C@H](O[C@H]2[C@H](O)[C@@H](O[C@H]3O[C@H](CO)[C@@H](O)[C@H](NC(=O)Cc4ccccc4)[C@H]3O)[C@H](NC(=O)Cc3ccccc3)C[C@@H]2NC(=O)Cc2ccccc2)[C@H](O)[C@@H](O)[C@@H]1O
inactive	inactive	inactive	inactive					O=C(NC[C@@H]1O[C@H](O[C@H]2[C@@H](O)[C@H](O[C@@H]3[C@@H](O)[C@H](NC(=O)OCc4ccccc4)C[C@H](NC(=O)OCc4ccccc4)[C@H]3O[C@H]3O[C@H](CNC(=O)OCc4ccccc4)[C@@H](O)[C@H](O)[C@H]3NC(=O)OCc3ccccc3)O[C@@H]2CO)[C@H](NC(=O)OCc2ccccc2)[C@@H](O)[C@@H]1O)OCc1ccccc1
inactive	inactive	inactive	inactive					CC(=O)NC[C@@H]1O[C@H](O[C@H]2[C@@H](O)[C@H](O[C@@H]3[C@@H](O)[C@H](NC(C)=O)C[C@H](NC(C)=O)[C@H]3O[C@H]3O[C@H](CNC(C)=O)[C@@H](O)[C@H](O)[C@H]3NC(C)=O)O[C@@H]2CO)[C@H](NC(C)=O)[C@@H](O)[C@@H]1O
				Active	Active	Active	Dose-dependent effect	O=C(NC[C@@H]1O[C@H](O[C@H]2[C@@H](OS(=O)(=O)O)[C@H](O[C@@H]3[C@@H](OS(=O)(=O)O)[C@H](NC(=O)OCc4ccccc4)C[C@H](NC(=O)OCc4ccccc4)[C@H]3O[C@H]3O[C@H](CNC(=O)OCc4ccccc4)[C@@H](OS(=O)(=O)O)[C@H](OS(=O)(=O)O)[C@H]3NC(=O)OCc3ccccc3)O[C@@H]2COS(=O)(=O)O)[C@H](NC(=O)OCc2ccccc2)[C@@H](OS(=O)(=O)O)[C@@H]1OS(=O)(=O)O)OCc1ccccc1
inactive	inactive	inactive	inactive					O=C(NC[C@H]1O[C@H](O[C@H]2[C@H](O)[C@@H](O[C@H]3O[C@H](CO)[C@@H](O)[C@H](NC(=O)OCc4ccccc4)[C@H]3O)[C@H](NC(=O)OCc3ccccc3)C[C@@H]2NC(=O)OCc2ccccc2)[C@H](O)[C@@H](O)[C@@H]1O)OCc1ccccc1
inactive	inactive	inactive	inactive					O=C(Cc1ccccc1)NC[C@@H]1O[C@H](O[C@H]2[C@@H](O)[C@H](O[C@@H]3[C@@H](O)[C@H](NC(=O)Cc4ccccc4)C[C@H](NC(=O)Cc4ccccc4)[C@H]3O[C@H]3O[C@H](CNC(=O)Cc4ccccc4)[C@@H](O)[C@H](O)[C@H]3NC(=O)Cc3ccccc3)O[C@@H]2CO)[C@H](NC(=O)Cc2ccccc2)[C@@H](O)[C@@H]1O
inactive	inactive	inactive	inactive					CN(C(=O)OCc1ccccc1)[C@@H]1[C@@H](O[C@H]2O[C@H](CO)[C@@H](NC(=O)OCc3ccccc3)[C@H](O)[C@H]2O)O[C@H]2C[C@@H](NC(=O)OCc3ccccc3)[C@@H](O[C@H]3[C@H](O)[C@@H](O)[C@H](NC(=O)OCc4ccccc4)C[C@@H]3NC(=O)OCc3ccccc3)O[C@@H]2[C@@H]1O
				Active				CN(C(=O)c1ccccc1)[C@@H]1[C@@H](O[C@H]2O[C@H](CO)[C@@H](NC(=O)c3ccccc3)[C@H](O)[C@H]2O)O[C@H]2C[C@@H](NC(=O)c3ccccc3)[C@@H](O[C@H]3[C@H](O)[C@@H](O)[C@H](NC(=O)c4ccccc4)C[C@@H]3NC(=O)c3ccccc3)O[C@@H]2[C@@H]1O
